Assay results reported in PubChem BioAssay AID602299 (The Scripps Research Institute Molecular Screening Center, 2012).
Calls of active or inactive are those of the source.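 Rule for the calls: active = inhibition of 50% or more of probe labeling of the enzyme band; inactive = inhibition below 50%.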

Each molecule was assayed against Diacylglycerol lipase-beta (Mus musculus) (UniProt Q91WC9) (assay: mouse DAGLb inhibitors by competitive ABPP, late-stage follow-up, biochemical, gel-based fluorescence, overexpressed mouse, set 2 (AID 602299)). Settings: HEK293T membrane overexpressed mouse DAGLb, at 10 µM, active compounds read high.
How it was run: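 Material: membrane proteome of HEK293T cells transiently overexpressing mouse DAGLb; input: 0.3 mg/mL membrane protein; reagent: HT-01 probe, 1 µM; controls: DMSO-only high, gel background low; signal: reducing SDS-PAGE with in-gel fluorescence; times: 30 min compound pre-incubation then 30 min probe labeling, 37 °C; read-out basis: % inhibition from band optical density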

Chain of Diacylglycerol lipase-beta (Mus musculus) (Q91WC9 whole entry, looked up): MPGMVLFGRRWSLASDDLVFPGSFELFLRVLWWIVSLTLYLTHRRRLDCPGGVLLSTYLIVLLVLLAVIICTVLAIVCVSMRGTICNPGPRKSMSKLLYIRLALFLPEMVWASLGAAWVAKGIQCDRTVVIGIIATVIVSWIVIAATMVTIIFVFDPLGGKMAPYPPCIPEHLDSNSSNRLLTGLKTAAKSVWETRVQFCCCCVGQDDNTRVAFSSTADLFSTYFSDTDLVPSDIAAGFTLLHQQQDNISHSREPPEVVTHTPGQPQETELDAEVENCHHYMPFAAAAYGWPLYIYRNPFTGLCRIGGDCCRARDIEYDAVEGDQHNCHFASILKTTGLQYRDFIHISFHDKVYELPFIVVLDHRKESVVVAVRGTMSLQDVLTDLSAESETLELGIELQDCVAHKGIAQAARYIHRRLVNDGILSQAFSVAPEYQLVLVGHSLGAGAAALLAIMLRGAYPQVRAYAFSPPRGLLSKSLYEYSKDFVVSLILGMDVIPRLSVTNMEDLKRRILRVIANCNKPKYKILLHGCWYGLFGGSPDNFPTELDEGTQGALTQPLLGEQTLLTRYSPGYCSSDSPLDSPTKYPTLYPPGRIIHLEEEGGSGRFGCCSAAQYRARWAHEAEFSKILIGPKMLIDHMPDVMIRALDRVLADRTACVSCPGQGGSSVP

Compound	inhibition
COc1ccccc1-c1ccc(-c2cn(C(=O)N3CCCC(Cc4ccccc4)C3)nn2)cc1 (stereo not drawn)	99%
COc1ccccc1-c1ccc(-c2cn(C(=O)N3CCCCC3CCc3ccccc3)nn2)cc1 (stereo not drawn)	69%
COc1ccc(-c2ccc(-c3cn(C(=O)N4CCCCC4c4ccccc4)nn3)cc2)cc1 (stereo not drawn)	11% (inactive)
O=C(N1CCCCC1CCc1ccccc1)n1cc(-c2ccc(-c3ccccc3)cc2)nn1 (stereo not drawn)	59%
O=C(N1CCCCC1c1ccccc1)n1cc(-c2ccc(-c3ccccc3)cc2)nn1 (stereo not drawn)	50%

Second part, the molecule after the results:

inhibition	Compound
98%	COc1ccccc1-c1ccc(-c2cn(C(=O)N3CCC(Cc4ccccc4)CC3)nn2)cc1
39% (inactive)	O=C(N1CCCCC1c1ccccc1)n1cc(C(O)(c2ccccc2)c2ccccc2)nn1 (stereo not drawn)
64%	COc1ccccc1-c1ccc(-c2cn(C(=O)N3CCCCC3c3ccccc3)nn2)cc1 (stereo not drawn)
